The source made the active and inactive calls. The rule behind the calls is not given here.
Tests used:
[1] = Photostability assessed as residual absorbance at 2.5 mW/cm2 irradiation for 45 mins; format: physicochemical; conditions: read-out: Stability
[2] = Photostability assessed as residual absorbance at 2.5 mW/cm2 irradiation for 30 mins; format: physicochemical; conditions: read-out: Stability
[3] = Induction of singlet oxygen production at 1 uM after irradiation at 10 mW/cm2 in presence of 1,3-diphenylisobenzofuran; format: physicochemical
How it was run: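 Photosensitizer at 10^-6 M with DPBF at 6 × 10^-5 M in DMF/H2O (9/1). Illuminated at room temperature for 30 min with two 30 W white bulbs, 10 mW/cm2. DPBF absorbance decay read at 415 nm every 3 min.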

[4] = Photostability assessed as residual absorbance at 2.5 mW/cm2 irradiation for 60 mins; format: physicochemical; conditions: read-out: Stability
Escherichia coli [5] = assay: Induction of DNA photocleavage activity in Escherichia coli pBR322 plasmid assessed as supercoiled DNA form at 10 uM after 90 mins irradiation at 2.5 mW/cm2 by gel electrophoresis
How it was run: (§1)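 Supercoiled pBR322 (0.25 µg in 10 µL) in 3 mM Tris–HCl, 0.3 mM EDTA, pH 8.0 at 25 °C, with 10 µM porphyrin. White light at 2.5 mW/cm2 from an 18 W lamp 4 cm away, for 15–120 min. Controls without porphyrin and/or without light. Products run on 0.7% non-denaturing agarose, SYBRsafe stain, transilluminator at 312 nm. Supercoiled, nicked and linear forms quantified as %.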

Escherichia coli [6] = assay: Induction of DNA photocleavage activity in Escherichia coli pBR322 plasmid assessed as nicked DNA form at 10 uM after 15 mins irradiation at 2.5 mW/cm2 by gel electrophoresis; how it was run: as §1
Escherichia coli [7] = assay: Induction of DNA photocleavage activity in Escherichia coli pBR322 plasmid assessed as nicked DNA form at 10 uM by gel electrophoresis; how it was run: as §1
Escherichia coli [8] = assay: Induction of DNA photocleavage activity in Escherichia coli pBR322 plasmid assessed as supercoiled DNA form at 10 uM by gel electrophoresis
[9] = Photostability assessed as residual absorbance at 2.5 mW/cm2 irradiation for 15 mins; format: physicochemical; conditions: read-out: Stability
Escherichia coli [10] = assay: Induction of DNA photocleavage activity in Escherichia coli pBR322 plasmid assessed as supercoiled DNA form at 10 uM after 15 mins irradiation at 2.5 mW/cm2 by gel electrophoresis; how it was run: as §1
[11] = Lipophilicity, log P of the compound; format: physicochemical; conditions: octanol/water
How it was run: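 1-Octanol/water partition at 25 °C with equal 3 mL phases and dye at 300 µM. Mixture vortexed and centrifuged. Aqueous and organic aliquots each diluted into MeOH, and dye concentration in each phase measured by absorption spectroscopy.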

Escherichia coli [12] = assay: Induction of DNA photocleavage activity in Escherichia coli pBR322 plasmid assessed as nicked DNA form at 10 uM after 60 mins irradiation at 2.5 mW/cm2 by gel electrophoresis; how it was run: as §1
Escherichia coli [13] = assay: Induction of DNA photocleavage activity in Escherichia coli pBR322 plasmid assessed as nicked DNA form at 10 uM after 120 mins irradiation at 2.5 mW/cm2 by gel electrophoresis; how it was run: as §1
Escherichia coli [14] = assay: Induction of DNA photocleavage activity in Escherichia coli pBR322 plasmid assessed as supercoiled DNA form at 10 uM after 120 mins irradiation at 2.5 mW/cm2 by gel electrophoresis; how it was run: as §1
Escherichia coli [15] = assay: Induction of DNA photocleavage activity in Escherichia coli pBR322 plasmid assessed as supercoiled DNA form at 10 uM after 30 mins irradiation at 2.5 mW/cm2 by gel electrophoresis; how it was run: as §1
Escherichia coli [16] = assay: Induction of DNA photocleavage activity in Escherichia coli pBR322 plasmid assessed as supercoiled DNA form at 10 uM after 60 mins irradiation at 2.5 mW/cm2 by gel electrophoresis; how it was run: as §1
Escherichia coli [17] = assay: Induction of DNA photocleavage activity in Escherichia coli pBR322 plasmid assessed as nicked DNA form at 10 uM after 90 mins irradiation at 2.5 mW/cm2 by gel electrophoresis; how it was run: as §1
Escherichia coli [18] = assay: Induction of DNA photocleavage activity in Escherichia coli pBR322 plasmid assessed as nicked DNA form at 10 uM after 30 mins irradiation at 2.5 mW/cm2 by gel electrophoresis; how it was run: as §1
Escherichia coli [19] = assay: Induction of DNA photocleavage activity in Escherichia coli pBR322 plasmid assessed as nicked DNA form at 10 uM after 60 mins irradiation at 2.5 mW/cm2 by gel electrophoresis in presence of sodium azide
How it was run: (§2)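 pBR322 (0.25 µg) in 3 mM Tris–HCl, 0.3 mM EDTA, pH 8.0 with 10 µM porphyrin, irradiated 60 min in the presence of 100 mM sodium azide (singlet oxygen quencher) or 100 mM mannitol (hydroxyl radical scavenger). Controls without porphyrin, ± irradiation, with each additive. Read-out by agarose gel electrophoresis.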

Escherichia coli [20] = assay: Induction of DNA photocleavage activity in Escherichia coli pBR322 plasmid assessed as nicked DNA form at 10 uM after 60 mins irradiation at 2.5 mW/cm2 by gel electrophoresis in presence of mannitol; how it was run: as §2
DNA = assay: Binding affinity to calf thymus DNA at 4 uM in phosphate buffer of pH 7.4 by UV-vis spectroscopy; format: nucleic-acid assay; conditions: Bos taurus
How it was run: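 Porphyrin held at 4 × 10^-6 M in PBS pH 7.4 and read by UV–vis at the Soret maximum. Calf thymus DNA titrated in at base-pair concentrations from 1.2 × 10^-6 to 1.2 × 10^-5 M, base pair/porphyrin ratio 0.2 to 3. Change in the Soret band followed.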

Escherichia coli [21] = assay: Induction of DNA photocleavage activity in Escherichia coli pBR322 plasmid assessed as linear DNA form at 10 uM after 90 mins irradiation at 2.5 mW/cm2 by gel electrophoresis; how it was run: as §1
Escherichia coli [22] = assay: Induction of DNA photocleavage activity in Escherichia coli pBR322 plasmid assessed as linear DNA form at 10 uM after 120 mins irradiation at 2.5 mW/cm2 by gel electrophoresis; how it was run: as §1
Escherichia coli [23] = assay: Induction of DNA photocleavage activity in Escherichia coli pBR322 plasmid assessed as supercoiled DNA form at 10 uM after 60 mins irradiation at 2.5 mW/cm2 by gel electrophoresis in presence of mannitol; how it was run: as §2
Escherichia coli [24] = assay: Induction of DNA photocleavage activity in Escherichia coli pBR322 plasmid assessed as supercoiled DNA form at 10 uM after 60 mins irradiation at 2.5 mW/cm2 by gel electrophoresis in presence of sodium azide; how it was run: as §2
Escherichia coli [25] = assay: Induction of DNA photocleavage activity in Escherichia coli pBR322 plasmid at 10 uM after irradiation for 2 hrs by gel electrophoresis
Escherichia coli [26] = assay: Induction of DNA photocleavage activity in Escherichia coli pBR322 plasmid assessed as linear DNA form at 10 uM after 60 mins irradiation at 2.5 mW/cm2 by gel electrophoresis; how it was run: as §1

SMILES | remaining at 0.75 h [1] [%] | remaining at 0.5 h [2] [%] | Activity [3] | remaining at 1 h [4] [%] | Activity (Escherichia coli [5]) [%] | Activity (Escherichia coli [6]) [%] | Activity (Escherichia coli [7]) [%] | Activity (Escherichia coli [8]) [%] | remaining at 0.25 h [9] [%] | Activity (Escherichia coli [10]) [%] | logP [11] | Activity (Escherichia coli [12]) [%] | Activity (Escherichia coli [13]) [%] | Activity (Escherichia coli [14]) [%] | Activity (Escherichia coli [15]) [%] | Activity (Escherichia coli [16]) [%] | Activity (Escherichia coli [17]) [%] | Activity (Escherichia coli [18]) [%] | Activity (DNA) | Activity (Escherichia coli [21]) [%] | other results
C=CC1=C(C)c2cc3[nH]c(cc4nc(cc5[nH]c(cc1n2)c(C)c5CCC(=O)NCCCCC(=O)N(CCCN)CCCCN)C(CCC(=O)NCCCCC(=O)N(CCCN)CCCCN)=C4C)c(C)c3C=C | 98 | 99 | Active | 97 | 12 | 54 | 36 | 78 | 100 | 46 | -0.12 | 78 | 90 | 5 | 36 | 22 | 84 | 64 | Active | 4 | Activity (Escherichia coli [19]): 42%; Activity (Escherichia coli [20]): 58%; Activity (Escherichia coli [22]): 4%; Activity (Escherichia coli [23]): 42%; Activity (Escherichia coli [24]): 58%; Activity (Escherichia coli [25]): Active
NCCCNCCCCN(CCCN)C(=O)CCCCNC(=O)c1ccc(-c2c3nc(c(-c4ccc(C(=O)NCCCCC(=O)N(CCCN)CCCCNCCCN)cc4)c4ccc([nH]4)c(-c4ccc(C(=O)NCCCCC(=O)N(CCCN)CCCCNCCCN)cc4)c4nc(c(-c5ccc(C(=O)NCCCCC(=O)N(CCCN)CCCCNCCCN)cc5)c5ccc2[nH]5)C=C4)C=C3)cc1 | 99 | 100 | Active | 97 | 38 | 34 | 15 | 85 | 100 | 66 | -2.83 | 51 | 75 | 11 | 57 | 40 | 53 | 43 | Active | 9 | Activity (Escherichia coli [22]): 15%; Activity (Escherichia coli [26]): 8%
C=CC1=C(C)c2cc3[nH]c(cc4nc(cc5[nH]c(cc1n2)c(C)c5CCC(=O)NCCCCC(=O)N(CCCN)CCCCNCCCN)C(CCC(=O)NCCCCC(=O)N(CCCN)CCCCNCCCN)=C4C)c(C)c3C=C | 100 | 100 | Active | 97 | 1 | 55 | 34 | 81 | 100 | 45 | -0.51 | 93 | 97 | 1 | 26 | 7 | 97 | 74 | Active | 2 | Activity (Escherichia coli [19]): 49%; Activity (Escherichia coli [20]): 68%; Activity (Escherichia coli [22]): 2%; Activity (Escherichia coli [23]): 32%; Activity (Escherichia coli [24]): 51%; Activity (Escherichia coli [25]): Active

The next lines start with results.

remaining at 0.75 h [1] [%] | remaining at 0.5 h [2] [%] | Activity [3] | remaining at 1 h [4] [%] | Activity (Escherichia coli [5]) [%] | Activity (Escherichia coli [6]) [%] | Activity (Escherichia coli [7]) [%] | Activity (Escherichia coli [8]) [%] | remaining at 0.25 h [9] [%] | Activity (Escherichia coli [10]) [%] | logP [11] | Activity (Escherichia coli [12]) [%] | Activity (Escherichia coli [13]) [%] | Activity (Escherichia coli [14]) [%] | Activity (Escherichia coli [15]) [%] | Activity (Escherichia coli [16]) [%] | Activity (Escherichia coli [17]) [%] | Activity (Escherichia coli [18]) [%] | Activity (DNA) | Activity (Escherichia coli [21]) [%] | SMILES | other results
99 | 99 | Active | 98 | 72 | 30 | 30 | 70 | 100 | 70 | 0.07 | 30 | 29 | 71 | 72 | 70 | 28 | 28 |  |  | Cc1cc(C)c(-c2c3nc(c(-c4ccc(C(=O)NCCCCC(=O)N(CCCN)CCCCNCCCN)cc4)c4ccc([nH]4)c(-c4c(C)cc(C)cc4C)c4nc(c(-c5ccc(C(=O)NCCCCC(=O)N(CCCN)CCCCNCCCN)cc5)c5ccc2[nH]5)C=C4)C=C3)c(C)c1 | 
98 | 99 | Active | 97 | 43 | 28 | 16 | 84 | 100 | 72 | -2.02 | 39 | 51 | 39 | 64 | 59 | 50 | 36 | Active | 7 | NCCCCN(CCCN)C(=O)CCCCNC(=O)c1ccc(-c2c3nc(c(-c4ccc(C(=O)NCCCCC(=O)N(CCCN)CCCCN)cc4)c4ccc([nH]4)c(-c4ccc(C(=O)NCCCCC(=O)N(CCCN)CCCCN)cc4)c4nc(c(-c5ccc(C(=O)NCCCCC(=O)N(CCCN)CCCCN)cc5)c5ccc2[nH]5)C=C4)C=C3)cc1 | Activity (Escherichia coli [22]): 10%; Activity (Escherichia coli [26]): 2%
100 | 100 | Active | 99 | 71 | 27 | 27 | 73 | 100 | 73 | 0.11 | 28 | 22 | 78 | 75 | 72 | 29 | 25 |  |  | Cc1cc(C)c(-c2c3nc(c(-c4ccc(C(=O)NCCCCC(=O)N(CCCN)CCCCN)cc4)c4ccc([nH]4)c(-c4c(C)cc(C)cc4C)c4nc(c(-c5ccc(C(=O)NCCCCC(=O)N(CCCN)CCCCN)cc5)c5ccc2[nH]5)C=C4)C=C3)c(C)c1 | 
